Results reported in ChEMBL document CHEMBL1138739, “Synthesis, nicotinic acetylcholine receptor binding, and antinociceptive properties of 2'-fluoro-3'-(substituted phenyl)deschloroepibatidine analogues. Novel nicotinic antagonist” (J Med Chem, 2004).
The source made the active and inactive calls.

Experiments:
Mus musculus [1] = species: Mus musculus; assay: Antinociceptive response was determined in mice using tail flick method; assay type: functional
Outline: (§1)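 Mice; epibatidine analogues given i.t., tail-flick (D'Amour–Smith) latency read 5 min later. Baseline 2–4 s, 10 s cutoff. %MPE = [(test − control)/(10 − control)] × 100. Eight to twelve mice per dose, at least four doses for dose–response; ED50 with confidence limits, or percent effect at a single dose.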

Mus musculus [2] = species: Mus musculus; assay: Antinociceptive response was determined in mice using hot plate flick method; assay type: functional
Outline: (§2)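 Mice, 8 per dose, given analogues sc and placed on a 55.0 °C hot plate 5 min later. Two control latencies at least 10 min apart, normally 8–12 s. Endpoint is paw lick or jump. %MPE = [(test − control)/(40 − control)] × 100. ED50 with confidence limits, or percent effect at a single dose.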

Mus musculus [3] = assay: Antinociceptive response was determined in mice at a dose of 10 mg/kg using hot plate flick method; assay type: functional; outline: as §2
[4] = target: Neuronal acetylcholine receptor; alpha4/beta2 (Rattus norvegicus, UniProt P09483+P12390); assay: Inhibition of alpha beta[3H]epibatidine binding to Nicotinic acetylcholine receptor alpha4-beta2 of rat cerebral cortex; assay type: tissue-based
Neuronal acetylcholine receptor; alpha4/beta2, sequence (P09483 whole entry): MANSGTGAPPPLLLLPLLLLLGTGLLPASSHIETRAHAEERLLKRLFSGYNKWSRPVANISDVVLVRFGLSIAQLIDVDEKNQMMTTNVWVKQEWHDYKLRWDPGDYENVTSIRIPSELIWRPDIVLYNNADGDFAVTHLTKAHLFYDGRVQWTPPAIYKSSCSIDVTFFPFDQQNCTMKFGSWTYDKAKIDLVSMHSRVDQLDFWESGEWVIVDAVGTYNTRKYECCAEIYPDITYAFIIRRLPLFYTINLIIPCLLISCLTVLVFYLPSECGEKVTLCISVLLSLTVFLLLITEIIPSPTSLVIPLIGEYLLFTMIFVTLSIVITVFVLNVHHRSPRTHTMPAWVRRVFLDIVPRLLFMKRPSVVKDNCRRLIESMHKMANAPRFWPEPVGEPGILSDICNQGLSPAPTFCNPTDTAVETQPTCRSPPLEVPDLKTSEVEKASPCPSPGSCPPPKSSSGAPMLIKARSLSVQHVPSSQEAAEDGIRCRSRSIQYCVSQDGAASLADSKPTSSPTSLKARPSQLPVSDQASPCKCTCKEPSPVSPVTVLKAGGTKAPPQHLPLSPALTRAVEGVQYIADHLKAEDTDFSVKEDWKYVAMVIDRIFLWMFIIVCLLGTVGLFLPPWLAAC
Neuronal acetylcholine receptor; alpha4/beta2, sequence (P12390 whole entry): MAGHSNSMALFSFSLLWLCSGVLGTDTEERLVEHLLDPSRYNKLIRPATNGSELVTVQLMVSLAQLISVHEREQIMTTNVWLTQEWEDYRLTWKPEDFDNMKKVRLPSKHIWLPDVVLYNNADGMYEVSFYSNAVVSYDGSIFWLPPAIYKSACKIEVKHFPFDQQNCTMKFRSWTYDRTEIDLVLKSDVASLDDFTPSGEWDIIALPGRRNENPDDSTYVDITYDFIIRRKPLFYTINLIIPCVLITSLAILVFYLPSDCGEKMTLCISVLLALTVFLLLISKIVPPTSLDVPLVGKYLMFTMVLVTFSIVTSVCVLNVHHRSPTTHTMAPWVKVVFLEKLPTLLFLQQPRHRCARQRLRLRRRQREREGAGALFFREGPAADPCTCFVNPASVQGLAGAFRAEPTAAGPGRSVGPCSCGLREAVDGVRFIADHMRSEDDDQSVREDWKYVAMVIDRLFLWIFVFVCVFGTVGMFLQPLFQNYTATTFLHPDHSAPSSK

Mus musculus [5] = assay: Antinociceptive response was determined in mice at a dose 10 mg/kg using tail flick method; assay type: functional; outline: as §1
Mus musculus [6] = assay: Antinociceptive response was determined in mice at a dose of 10 mg/kg using hypothermia method; assay type: functional
Outline: (§3)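 Rectal temperature in mice by thermistor probe inserted 24 mm, read just before and at several times after sc saline or analogue. ED50 with confidence limits, or change at a single dose.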

Mus musculus [7] = assay: Antinociceptive response was determined in mice at a dose of 10 mg/kg using spontaneous activity method; assay type: functional
Outline: (§4)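 Mice given 0.9% saline or analogue sc and put in individual photocell activity cages 5 min later. Beam interruptions counted over the next 10 min. ED50 with confidence limits, or percent effect at a single dose.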

Mus musculus [8] = assay: Percent effect on the body temperature was measured at a dose of 10 mg/kg; assay type: functional
Mus musculus [9] = assay: Percent effect on the body temperature was measured at a dose of 1 mg/kg; assay type: functional
Mus musculus [10] = species: Mus musculus; assay: Antinociceptive response was determined in mice using spontaneous activity method; assay type: functional; outline: as §4
Mus musculus [11] = species: Mus musculus; assay: Antinociceptive response was determined in mice using hypothermia method; assay type: functional; outline: as §3
Mus musculus [12] = assay: Antinociceptive response was determined in mice at a dose of 1 mg/kg using hot plate flick method; assay type: functional
Mus musculus [13] = assay: Percent effect on the body temperature was measured at a dose of 5 mg/kg; assay type: functional
[14] = target: Neuronal acetylcholine receptor subunit alpha-7 (Rattus norvegicus, UniProt Q05941); assay: Inhibition of [125I]-iodo-MLA binding to Nicotinic acetylcholine receptor alpha-7 of rat cerebral cortex; assay type: tissue-based
Neuronal acetylcholine receptor subunit alpha-7, sequence (Q05941 whole entry): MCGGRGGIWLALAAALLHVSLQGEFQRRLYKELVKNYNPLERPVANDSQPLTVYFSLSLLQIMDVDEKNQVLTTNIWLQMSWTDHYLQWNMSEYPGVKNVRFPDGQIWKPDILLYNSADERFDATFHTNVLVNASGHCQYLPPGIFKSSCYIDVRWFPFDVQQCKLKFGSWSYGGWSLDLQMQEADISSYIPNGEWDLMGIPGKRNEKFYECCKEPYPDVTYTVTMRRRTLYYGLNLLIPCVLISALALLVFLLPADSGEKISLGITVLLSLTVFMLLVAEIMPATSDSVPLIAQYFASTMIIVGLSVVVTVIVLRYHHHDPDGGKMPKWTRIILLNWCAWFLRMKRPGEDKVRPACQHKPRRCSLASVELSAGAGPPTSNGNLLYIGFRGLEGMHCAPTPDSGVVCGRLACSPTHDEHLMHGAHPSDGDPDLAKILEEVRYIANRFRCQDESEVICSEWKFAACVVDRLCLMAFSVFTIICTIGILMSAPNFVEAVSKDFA

Mus musculus [15] = assay: Antinociceptive response was determined in mice at a dose 15 mg/kg using tail flick method; assay type: functional; outline: as §1
Mus musculus [16] = assay: Antinociceptive response was determined in mice at a dose of 15 mg/kg using hot plate flick method; assay type: functional; outline: as §2

Structure (SMILES) | AD50 (Mus musculus [1]) [mg/kg] | AD50 (Mus musculus [2]) [mg/kg] | ED50 (Mus musculus [3]) [mg/kg] | Ki [4] [nM] | Response (Mus musculus [5]) [%] | Response (Mus musculus [6]) [%] | ED50 (Mus musculus [10]) [mg/kg] | also measured
Fc1ncc(C2CC3CCC2N3)cc1-c1ccc(Cl)cc1 (centres undefined) | 0.0003 | 0.26 | 7 | 0.04 | 2 | 0 | – | Response (Mus musculus [7]): 50%; Body temperature (Mus musculus [8]): 0%
Fc1ccc(-c2cc(C3CC4CCC3N4)cnc2F)cc1 (centres undefined) | 0.0005 | 0.23 | 15 | 0.02 | 2 | 10 | 2 | Body temperature (Mus musculus [9]): inactive
COc1cccc(-c2cc(C3CC4CCC3N4)cnc2F)c1 (centres undefined) | 0.008 | 2 | 8 | 0.12 | 0 | 0 | 6 | Body temperature (Mus musculus [8]): 0%
Fc1ccc(C2CC3CCC2N3)cn1 (centres undefined) | – | – | – | 0.02 | – | – | – | –
Fc1cccc(-c2cc(C3CC4CCC3N4)cnc2F)c1 (centres undefined) | 0.005 | – | – | – | – | – | 0.36 | Body temperature (Mus musculus [9]): 0%; ED50 (Mus musculus [1]): 3.5 mg/kg; ED50 (Mus musculus [11]): 1.8 mg/kg; ED50 (Mus musculus [2]): 3.3 mg/kg; AD50 (Mus musculus [12]): 20 mg/kg
Nc1ccc(-c2cc(C3CC4CCC3N4)cnc2F)cc1 (centres undefined) | 0.005 | 1.8 | 10 | 0.09 | 2 | 0 | 6 | Body temperature (Mus musculus [13]): 0%
Fc1ncc(C2CC3CCC2N3)cc1-c1cccc(Cl)c1 (centres undefined) | 0.01 | 0.45 | 14 | 0.07 | 3 | 0 | – | Response (Mus musculus [7]): 15%; Body temperature (Mus musculus [8]): 0%
Fc1ncc(C2CC3CCC2N3)cc1-c1ccccc1 (stereo in doubt; (-)-5a) | 0.08 | 0.7 | 10 | 0.26 | – | – | – | Ki [14]: > 2000 nM; Response (Mus musculus [15]): 5%; Response (Mus musculus [6]; 10 mg/kg): -0.8%
Fc1ncc(C2CC3CCC2N3)cc1-c1ccccc1 (single isomer, unassigned; (+)) | 1 | 2.4 | – | – | – | – | – | Ki [14]: > 2000 nM; ED50 (Mus musculus [16]; dose 15 mg/kg): 8 mg/kg; Response (Mus musculus [15]): 7%; Response (Mus musculus [6]; 10 mg/kg): -0.4%
Nc1cccc(-c2cc(C3CC4CCC3N4)cnc2F)c1 (centres undefined) | 0.009 | 0.82 | 4 | 0.16 | 1 | 0 | 8.5 | Body temperature (Mus musculus [13]): 5%
O=[N+]([O-])c1cccc(-c2cc(C3CC4CCC3N4)cnc2F)c1 (centres undefined) | 0.0005 | 0.13 | 20 | 0.05 | 3 | 0 | 6.5 | Body temperature (Mus musculus [13]): 5%
Fc1ncc(C2CC3CCC2N3)cc1-c1ccccc1 (racemic) | 0.5 | 1.2 | – | – | – | – | 4.7 | Ki [14]: > 2000 nM; ED50 (Mus musculus [16]; Mus musculus, read-out: ED50): 4 mg/kg; Response (Mus musculus [15]): 3%; Response (Mus musculus [6]; 10 mg/kg): -0.5%
Clc1ccc([C@H]2C[C@@H]3CC[C@H]2N3)cn1 [(-)-EPIBATIDINE] | – | – | – | – | – | – | – | ED50 (Mus musculus [1]): 0.004 mg/kg; ED50 (Mus musculus [11]): 0.001 mg/kg; ED50 (Mus musculus [2]): 0.004 mg/kg
COc1ccc(-c2cc(C3CC4CCC3N4)cnc2F)cc1 (centres undefined) | 0.05 | 0.52 | 16 | 0.06 | 2 | 0 | 3.6 | Body temperature (Mus musculus [9]): 10%
O=[N+]([O-])c1ccc(-c2cc(C3CC4CCC3N4)cnc2F)cc1 (centres undefined) | 0.003 | 0.12 | – | – | 5 | – | 0.22 | Body temperature (Mus musculus [9]): 0%
CN1CCC[C@H]1c1cccnc1 [NICOTINE] | – | – | – | – | – | – | 0.5 | ED50 (Mus musculus [1]): 1.3 mg/kg; ED50 (Mus musculus [11]): 1 mg/kg; ED50 (Mus musculus [2]): 0.65 mg/kg
